For experiment [1], the system named is Poly(dG-dC)oligonucleotide. The experiment in a line: Binding affinity to poly(dG-dC) DNA (unknown origin) assessed as change in B-DNA structure by circular dichroism method. Type of experiment: nucleic-acid assay. In a few lines: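 Poly(dA-dT)·poly(dA-dT) or poly(dG-dC)·poly(dG-dC) held at 10 µM. Titrated with compound from 20 to 60 µM and followed by circular dichroism for change in the B-DNA band and appearance of induced CD.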

The test system of experiment [2] is DNA. Briefly: Binding affinity to Staphylococcus aureus DNA assessed as change in B-DNA structure by circular dichroism method. Type of experiment: nucleic-acid assay. The gist of the method: (§1)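 Genomic DNA isolated from overnight cultures of each strain. Titrated with compound from 15 to 60 µM in a 10 mm quartz cuvette. CD spectra recorded from 230 to 500 nm at 100 nm/min; ellipticity followed at 320 nm.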

Experiment [3] concerns DNA. The experiment in a line: Binding affinity to Staphylococcus aureus DNA assessed as appearance of induced CD up to 60 uM by circular dichroism method. Type of experiment: nucleic-acid assay. The gist of the method:
as §1

Experiment [4] has as its system Pseudarthrobacter chlorophenolicus. The experiment in a line: Binding affinity to Arthrobacter chlorophenolicus DNA assessed as appearance of induced CD up to 60 uM by circular dichroism method. In a few lines:
as §1

In experiment [5] the test system is DNA. Briefly: Induction of DNA condensation in Staphylococcus aureus assessed as decrease in nucleoid area at 10 uM after 1 hr by DAPI staining-based confocal laser scanning fluorescence microscopic analysis relative to control. The experiment is classed as nucleic-acid assay. Further details: scale not given: the % may be the effect or the level left. The gist of the method: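 S. aureus grown 6 h at 37 °C, washed into PBS and exposed to 10 µM compound or 0.5% DMSO for 1 h at 37 °C with shaking. Fixed in paraformaldehyde for 30 min at 4 °C, then DAPI-stained for 5 min. Nucleoid and cell areas measured from phase contrast/DAPI images; N/C ratio from 35 cells over three independent experiments, mean ± SD.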

Experiment [6] has as its system Staphylococcus aureus. Briefly: Induction of morphological changes in Staphylococcus aureus assessed as change in microbe length at 5 uM by atomic force microscopic analysis (reference value: 1.37 +/- 0.09 micrometer). Type of experiment: functional.
In experiment [7] the test system is Staphylococcus aureus. The experiment in a line: Induction of morphological changes in Staphylococcus aureus assessed as changed population at 7.5 uM measured after 2 hrs by flow cytometric analysis (reference value: 5.71%). Type of experiment: functional.
For experiment [8], the system named is Staphylococcus aureus. Briefly: Disruption of preformed biofilm in Staphylococcus aureus at 4 times MIC measured after 12 hrs by crystal violet staining based light microscopic analysis. The experiment is classed as functional. In a few lines:
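Planktonic cells washed off; 1% crystal violet 10 min, solubilised in 30% acetic acid, A550 read; wells also imaged at 20X by light microscopy.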

Another experiment concerns Escherichia coli. The experiment in a line: Disruption of membrane integrity in Escherichia coli assessed as increase in extracellular ALK level at 3.5 to 5 uM measured after 2 hrs by PLP substrate based assay.

Each structure is given as a SMILES string. Calls of active or inactive are those of the source. No cut-off for these calls is given here.

For the compound `CN(C)CCCNc1nc2cc([N+](=O)[O-])ccc2nc1NCc1ccc(C(F)(F)F)cc1`, the Activity result in experiment [1] was “Dose-dependent effect”; in the experiment on DNA [2], “Dose-dependent effect”; with DNA [5], 30%; in the experiment on Staphylococcus aureus [6], 2.36 um; with Staphylococcus aureus [7], 16.4%; in the experiment on Staphylococcus aureus [8] it was 100%. Moreover, the result (in the experiment with DNA [3]; in experiment [4]; in the experiment on Escherichia coli) was Active.
